In ChEMBL document CHEMBL4152363, “Andrographolide derivative as STAT3 inhibitor that protects acute liver damage in mice” (Bioorg Med Chem, 2018):
The source made the active and inactive calls. The calls are words filed in the database; no cut-off is given here.

Legend:
[1] = molecular target: T1, Signal transducer and activator of transcription 1-alpha/beta (Homo sapiens) (UniProt P42224); assay: Inhibition of IFNgamma-stimulated STAT1 phosphorylation at Tyr701 residues in human AD293 cell lysates incubated with IFNgamma followed by compound addition at 10 uM by Western blot analysis
T1 sequence (whole entry): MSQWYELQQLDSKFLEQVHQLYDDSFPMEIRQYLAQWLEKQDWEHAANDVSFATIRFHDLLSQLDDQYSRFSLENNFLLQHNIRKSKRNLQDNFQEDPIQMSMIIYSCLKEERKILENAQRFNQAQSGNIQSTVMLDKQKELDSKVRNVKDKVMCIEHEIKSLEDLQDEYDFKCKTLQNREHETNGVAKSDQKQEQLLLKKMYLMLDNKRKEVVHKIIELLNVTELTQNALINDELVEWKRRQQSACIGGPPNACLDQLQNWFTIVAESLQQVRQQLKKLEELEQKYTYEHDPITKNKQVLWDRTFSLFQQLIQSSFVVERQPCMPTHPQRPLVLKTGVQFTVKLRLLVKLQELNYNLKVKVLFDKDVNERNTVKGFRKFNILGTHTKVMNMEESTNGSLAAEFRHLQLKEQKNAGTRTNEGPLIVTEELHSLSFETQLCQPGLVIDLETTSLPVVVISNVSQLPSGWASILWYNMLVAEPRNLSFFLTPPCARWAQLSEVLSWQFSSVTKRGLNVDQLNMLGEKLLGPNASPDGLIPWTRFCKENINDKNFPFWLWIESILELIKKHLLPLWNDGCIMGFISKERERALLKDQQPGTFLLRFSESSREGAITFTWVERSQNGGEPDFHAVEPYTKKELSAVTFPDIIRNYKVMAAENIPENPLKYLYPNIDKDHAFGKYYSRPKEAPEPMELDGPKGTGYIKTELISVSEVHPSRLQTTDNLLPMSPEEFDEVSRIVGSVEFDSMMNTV
Summary of the method: (§1)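 AD-293 cells treated with 1 μg/mL IFN-γ alone or with compounds at 10 μM; phospho- and total STAT1 and STAT3 assessed by western blot; representative of at least three independent experiments.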

[2] = test system: AD293; assay: Cytotoxicity against human AD293 cells; assay type: cell-based; conditions: ad293
Summary of the method: (§2)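 AD-293 or HeLa cells grown in high-glucose DMEM with 10% FBS and 1% penicillin-streptomycin; compound exposure 24 h; cytotoxicity reported as CC10.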

[3] = test system: HeLa; assay: Cytotoxicity against human HeLa cells; assay type: cell-based; summary of the method: as §2
[4] = molecular target: T2, Signal transducer and activator of transcription 3 (Homo sapiens, UniProt P40763); assay: Inhibition of […] activation in human AD293 cells incubated […] for 16 hrs followed by compound addition measured after 4 hrs by luciferase reporter gene assay; assay type: cell-based
[5] = molecular target: T2, Signal transducer and activator of transcription 3; assay: Inhibition of […] activation in human HeLa cells incubated […] for 16 hrs followed by compound addition measured after 4 hrs by luciferase reporter gene assay; assay type: cell-based
Summary of the method: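 NF-κB pathway in AD-293 or HeLa cells stimulated with 50 ng/mL TNF-α; compound treatment 4 h; luciferase activity read from cell extracts; EC50 derived.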

[6] = molecular target: T2, Signal transducer and activator of transcription 3; assay: Inhibition of IFNgamma-stimulated STAT3 phosphorylation at Tyr705 residues in human AD293 cell lysates incubated with IFNgamma followed by compound addition at 10 uM by Western blot analysis; summary of the method: as §1
[7] = molecular target: T2, Signal transducer and activator of transcription 3; assay: Inhibition of IFNgamma-stimulated STAT3 activation in human AD293 cells incubated with IFNgamma for 16 hrs followed by compound addition measured after 24 hrs by luciferase reporter gene assay; assay type: cell-based
Summary of the method: (§3)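 AD-293 or HeLa cells in DMEM/10% FBS stimulated with 20 pg/mL IFN-γ; compound treatment 24 h; luciferase activity measured in cell extracts; EC50 derived.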

[8] = molecular target: T2, Signal transducer and activator of transcription 3; assay: Inhibition of IFNgamma-stimulated STAT3 activation in human HeLa cells incubated with IFNgamma for 16 hrs followed by compound addition measured after 24 hrs by luciferase reporter gene assay; assay type: cell-based; summary of the method: as §3
[9] = molecular target: T2, Signal transducer and activator of transcription 3; assay: Inhibition of IL-6 stimulated STAT3 activation in human AD293 cells incubated with IL-6 for 16 hrs followed by compound addition measured after 6 hrs by luciferase reporter gene assay; assay type: cell-based
Summary of the method: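 AD-293 cells stimulated with 2.5 μg/mL IL-6; compound treatment 6 h; luciferase activity read from cell extracts; EC50 derived.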

[10] = molecular target: T2, Signal transducer and activator of transcription 3; assay: Inhibition of IFNgamma-stimulated GFP/FLAG-tagged STAT3 dimerization in human AD293 cells incubated for 6 hrs by Western blot analysis; assay type: cell-based
Summary of the method: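 AD-293 cells co-transfected 48 h with GFP- and FLAG-tagged STAT3 plasmids, then IFN-γ with or without compound for 6 h; 100 μg lysate (RIPA) immunoprecipitated with anti-FLAG and protein G beads; blots probed for GFP and FLAG, chemiluminescent detection.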

T2 sequence (P40763 whole entry): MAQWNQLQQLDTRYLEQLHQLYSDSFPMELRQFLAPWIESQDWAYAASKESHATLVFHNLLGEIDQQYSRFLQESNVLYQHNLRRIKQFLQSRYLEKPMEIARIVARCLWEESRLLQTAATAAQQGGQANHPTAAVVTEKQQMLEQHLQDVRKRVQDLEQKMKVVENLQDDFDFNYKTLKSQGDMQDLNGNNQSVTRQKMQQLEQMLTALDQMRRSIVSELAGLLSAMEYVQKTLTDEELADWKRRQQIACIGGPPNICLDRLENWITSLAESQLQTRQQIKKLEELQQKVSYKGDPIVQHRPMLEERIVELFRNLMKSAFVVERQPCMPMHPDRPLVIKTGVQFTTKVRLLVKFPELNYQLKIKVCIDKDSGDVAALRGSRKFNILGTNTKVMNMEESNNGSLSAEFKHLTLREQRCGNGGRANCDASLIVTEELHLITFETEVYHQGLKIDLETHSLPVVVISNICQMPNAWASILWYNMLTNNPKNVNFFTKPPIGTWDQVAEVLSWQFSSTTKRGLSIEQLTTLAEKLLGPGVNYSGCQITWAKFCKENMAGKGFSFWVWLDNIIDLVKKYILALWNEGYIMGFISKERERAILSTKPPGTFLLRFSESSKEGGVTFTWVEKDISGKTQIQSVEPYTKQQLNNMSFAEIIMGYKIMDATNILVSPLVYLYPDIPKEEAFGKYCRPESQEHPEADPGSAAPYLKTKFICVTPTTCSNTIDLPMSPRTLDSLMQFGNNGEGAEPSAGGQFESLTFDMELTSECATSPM

Row | inhibition [1] | EC50 [4] | EC50 [5] | inhibition [6] | EC50 [7] | EC50 [8] | EC50 [9] | IC50 [10] | SMILES | CC10 [2] | CC10 [3]
1 | inactive | > 10 µM | > 10 µM | inactive | 5.39 µM | 6.15 µM | 4.16 µM |  | CC(C)(C)[Si](C)(C)O[C@@H]1CC[C@]2(C)[C@H](CC[C@@]3(CO3)[C@H]2C/C=C2/C(=O)OC[C@H]2O)[C@]1(C)CO | > 10 µM | > 10 µM
2 | inactive | > 10 µM | > 10 µM | inactive | 5.38 µM | 8.34 µM | > 10 µM |  | CC(C)(C)[Si](C)(C)O[C@@H]1CC[C@]2(C)[C@H](CC[C@]3(CO3)[C@H]2C/C=C2/C(=O)OC[C@H]2O)[C@]1(C)CO | > 10 µM | > 10 µM
3 | inactive | > 10 µM | > 10 µM | inactive | 5.05 µM | 5.8 µM | > 10 µM |  | C=C1CC[C@@H]2[C@](C)(CO[Si](C)(C)C(C)(C)C)[C@H](OC(C)=O)CC[C@@]2(C)[C@@H]1C/C=C1/C(=O)OC[C@H]1OC(C)=O | > 10 µM | > 10 µM
4 | inactive | > 10 µM | > 10 µM | inactive | 5.68 µM | 6.57 µM | 10.6 µM |  | C=C1CC[C@@H]2[C@](C)(CO)[C@H](O)CC[C@@]2(C)[C@@H]1C/C=C1/C(=O)OC[C@H]1O[Si](C)(C)C(C)(C)C | > 10 µM | > 10 µM
5 |  |  |  |  |  |  |  | 86 µM | Cc1ccc(S(=O)(=O)OCC(=O)Nc2ccc(C(=O)O)cc2)cc1 |  | 
